Data as given in ChEMBL document CHEMBL3091455, “Dimethylaminopyridine derivatives of lupane triterpenoids cause mitochondrial disruption and induce the permeability transition” (Bioorg Med Chem, 2013).
Activity calls are given as the source filed them. The rule behind the calls is not given here.

Columns and labels:
Rattus norvegicus [1] = organism: Rattus norvegicus; test: Effect on electron transport protein complex 2 in Wistar-Han rat liver mitochondria using succinate as substrate assessed as phosphorylative lag phase at 6 ug/mg relative to control
In short: (§1)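 Membrane potential recorded by TPP⁺ electrode, 1 mg rat liver mitochondria, 30 °C, pH 7.2 sucrose/KCl medium with 3 μM TPP⁺. Compound (3 or 6 µg/mg protein) given 1 min before glutamate/malate (5/2.5 mM) or succinate (5 mM) + 3 µM rotenone. Lag phase follows the ADP pulse (125 nmol/mg protein).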

Rattus norvegicus [2] = organism: Rattus norvegicus; test: Effect on electron transport protein complex 2 in Wistar-Han rat liver mitochondria using succinate as substrate assessed as phosphorylative lag phase at 3 ug/mg relative to control; in short: as §1
Rattus norvegicus [3] = organism: Rattus norvegicus; test: Effect on electron transport protein complex 1 in Wistar-Han rat liver mitochondria using glutamate/malate as substrate assessed as phosphorylative lag phase at 6 ug/mg relative to control; in short: as §1
Rattus norvegicus [4] = organism: Rattus norvegicus; test: Effect on electron transport protein complex 1 in Wistar-Han rat liver mitochondria using glutamate/malate as substrate assessed as phosphorylative lag phase at 3 ug/mg relative to control; in short: as §1
Rattus norvegicus [5] = organism: Rattus norvegicus; test: Effect on electron transport protein complex 2 in Wistar-Han rat liver mitochondria using succinate as substrate assessed as ADP-induced depolarization at 6 ug/mg relative to control
Rattus norvegicus [6] = organism: Rattus norvegicus; test: Effect on electron transport protein complex 2 in Wistar-Han rat liver mitochondria using succinate as substrate assessed as ADP-induced depolarization at 3 ug/mg relative to control
Rattus norvegicus [7] = organism: Rattus norvegicus; test: Effect on electron transport protein complex 1 in Wistar-Han rat liver mitochondria using glutamate/malate as substrate assessed as ADP-induced depolarization at 6 ug/mg relative to control
Rattus norvegicus [8] = organism: Rattus norvegicus; test: Effect on electron transport protein complex 1 in Wistar-Han rat liver mitochondria using glutamate/malate as substrate assessed as ADP-induced depolarization at 3 ug/mg relative to control
Rattus norvegicus [9] = organism: Rattus norvegicus; test: Effect on electron transport protein complex 2 in Wistar-Han rat liver mitochondria using succinate as substrate assessed as mitochondrial transmembrane electric potential at 6 ug/mg relative to control
Rattus norvegicus [10] = organism: Rattus norvegicus; test: Effect on electron transport protein complex 2 in Wistar-Han rat liver mitochondria using succinate as substrate assessed as mitochondrial transmembrane electric potential at 3 ug/mg relative to control
Rattus norvegicus [11] = organism: Rattus norvegicus; test: Effect on electron transport protein complex 1 in Wistar-Han rat liver mitochondria using glutamate/malate as substrate assessed as mitochondrial transmembrane electric potential at 6 ug/mg relative to control
Rattus norvegicus [12] = organism: Rattus norvegicus; test: Effect on electron transport protein complex 1 in Wistar-Han rat liver mitochondria using glutamate/malate as substrate assessed as mitochondrial transmembrane electric potential at 3 ug/mg relative to control
Rattus norvegicus [13] = organism: Rattus norvegicus; test: Inhibition of electron transport protein complex 1/2 in Wistar-Han rat liver mitochondria using glutamate/malate and succinate as substrate assessed as decrease of respiratory control ratio at 6 ug/mg
In short: (§2)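 Compound (3 or 6 µg/mg protein) preincubated 1 min, then 10 mM glutamate/5 mM malate or 5 mM succinate + 3 µM rotenone. ADP 187.5 nmol/mg protein; oligomycin 1 µg; FCCP 1 µM. RCR = state 3/state 4; ADP/O per Chance and Williams. Expressed as % control, means ± SEM, three preparations.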

Rattus norvegicus [14] = organism: Rattus norvegicus; test: Inhibition of electron transport protein complex 1/2 in Wistar-Han rat liver mitochondria using glutamate/malate and succinate as substrate assessed as increase of state 3 and 4 mitochondrial oxygen consumption at 3 to 6 ug/mg; in short: as §2
BJ = test: Induction of mitochondrial depolarization in human BJ cells at 1 ug/ml after 48 hrs by MitoTracker Red staining; assay type: cell-based
In short: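 BJ normal human fibroblasts grown as monolayers in DMEM with 10% FBS, 37 °C, 5% CO2. Seeded on glass coverslips, attached 24 h, then exposed to compound (1 µg/ml) for 48 h. MitoTracker Red CMXRos (7.3 nM) added 30 min before end at 37 °C in dark. Methanol-fixed at -20 °C overnight, imaged by epifluorescence (63× objective). Three independent experiments.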

Hs-578T = test: Induction of mitochondrial depolarization in human estrogen-insensitive Hs578T cells at 1 ug/ml after 48 hrs by MitoTracker Red staining; assay type: functional, cell-based
In short: (§3)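 Cells grown in DMEM with 10% FBS at 37 °C, 5% CO₂, seeded on coverslips, attached 24 h. Then 1 µg/ml compound for 48 h. MitoTracker Red CMXRos 7.3 nM added for the final 30 min. Cells fixed in cold methanol at −20 °C overnight and imaged by epifluorescence with a 63× objective. Three independent experiments.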

MCF7 = test: Induction of mitochondrial depolarization in human estrogen-sensitive MCF7 cells at 1 ug/ml after 48 hrs by MitoTracker Red staining; assay type: functional, cell-based; in short: as §3
Rattus norvegicus [15] = organism: Rattus norvegicus; test: Effect on calcium-induced mitochondrial swelling in Wistar-Han rat liver mitochondria assessed as mitochondrial transmembrane electric potential after 2 mins; assay type: functional
In short: (§4)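 TPP⁺ electrode, 30 °C, 1 mg rat liver mitochondria in 1 ml 200 mM sucrose, 10 mM Tris-MOPS pH 7.2, 10 µM EGTA, 1 mM KH₂PO₄, 3 µM rotenone, 3 µM TPP⁺. Compound incubated with mitochondria 2 min (legend), then 5 mM succinate. Calcium 30–60 nmol pulses, depending on preparation. Controls: 1 µM cyclosporin A pre-incubated; FCCP.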

Rattus norvegicus [16] = organism: Rattus norvegicus; test: Increase of calcium-induced mitochondrial permeability transition in Wistar-Han rat liver mitochondria assessed as mitochondrial transmembrane electric potential after 2 mins; assay type: functional; in short: as §4
Rattus norvegicus [17] = organism: Rattus norvegicus; test: Inhibition of electron transport protein complex 1/2 in Wistar-Han rat liver mitochondria using glutamate/malate and succinate as substrate assessed as increase of passive flux of protons through mitochondrial inner membrane at 3 to 6 ug/mg
Rattus norvegicus [18] = organism: Rattus norvegicus; test: Inhibition of electron transport protein complex 1/2 in Wistar-Han rat liver mitochondria using glutamate/malate and succinate as substrate assessed as decrease of FCCP-induced respiration at 3 to 6 ug/mg; in short: as §2
Rattus norvegicus [19] = organism: Rattus norvegicus; test: Inhibition of electron transport protein complex 1/2 in Wistar-Han rat liver mitochondria using glutamate/malate and succinate as substrate assessed as decrease of ADP/O ratio at 3 to 6 ug/mg; in short: as §2

| SMILES | Activity (Rattus norvegicus [1]) [%] | Activity (Rattus norvegicus [2]) [%] | Activity (Rattus norvegicus [3]) [%] | Activity (Rattus norvegicus [4]) [%] | Activity (Rattus norvegicus [5]) [%] | Activity (Rattus norvegicus [6]) [%] | Activity (Rattus norvegicus [7]) [%] | Activity (Rattus norvegicus [8]) [%] | Activity (Rattus norvegicus [9]) [mV] | Activity (Rattus norvegicus [10]) [mV] | Activity (Rattus norvegicus [11]) [mV] | Activity (Rattus norvegicus [12]) [mV] | inhibition (Rattus norvegicus [13]) | inhibition (Rattus norvegicus [14]) | Activity (BJ) | Activity (Hs-578T) | Activity (MCF7) | Activity (Rattus norvegicus [15]) | Activity (Rattus norvegicus [16]) | also measured |
| --- | --- | --- | --- | --- | --- | --- | --- | --- | --- | --- | --- | --- | --- | --- | --- | --- | --- | --- | --- | --- |
| C=C(C[n+]1ccc(N(C)C)cc1)[C@@H]1CC[C@]2(C(=O)O)CC[C@]3(C)[C@H](CC[C@@H]4[C@@]5(C)CC[C@H](O)C(C)(C)[C@@H]5CC[C@]43C)[C@@H]12.[Br-] | 57 | 40.3 | 63.3 | 51 | 13.8 | 22.4 | 13.5 | 19.5 | 228 | 228 | 229 | 229 | Active | inactive | Non-toxic | inactive | inactive |  |  |  |
| C=C(C)[C@@H]1CC[C@]2(COC(=O)C[n+]3ccc(N(C)C)cc3)CC[C@]3(C)[C@H](CC[C@@H]4[C@@]5(C)CC[C@H](OC(=O)C[n+]6ccc(N(C)C)cc6)C(C)(C)[C@@H]5CC[C@]43C)[C@@H]12.[Br-].[Br-] | 40 | 38.3 | 46 | 36.8 | 27.7 | 30.6 | 20.3 | 23.4 | 229 | 232 | 225 | 225 |  |  | Toxic | Active | Active | inactive | Active | inhibition (Rattus norvegicus [17]): Active; inhibition (Rattus norvegicus [18]): Active |
| C=C(C)[C@@H]1CC[C@]2(COC(=O)C[n+]3ccc(N(C)C)cc3)CC[C@]3(C)[C@H](CC[C@@H]4[C@@]5(C)CC[C@H](O)C(C)(C)[C@@H]5CC[C@]43C)[C@@H]12 | 42 | 39 | 31 | 28.8 | 27.8 | 28.5 | 22.6 | 22.5 | 224 | 226 | 225 | 225 |  | Active |  |  |  | inactive | Active | inhibition (Rattus norvegicus [19]): Active |
| C=C(C)[C@@H]1CC[C@]2(CO)CC[C@]3(C)[C@H](CC[C@@H]4[C@@]5(C)CC[C@H](OC(=O)C[n+]6ccc(N(C)C)cc6)C(C)(C)[C@@H]5CC[C@]43C)[C@@H]12.[Cl-] | 53 | 38 | 45 | 27.8 | 29.9 | 36.2 | 23.5 | 26.5 | 228 | 232 | 222 | 222 |  | inactive | Toxic | Active | Active | inactive | Active |  |
| C=C(C[n+]1ccc(N(C)C)cc1)[C@@H]1CC[C@]2(COC(=O)C[n+]3ccc(N(C)C)cc3)CC[C@]3(C)[C@H](CC[C@@H]4[C@@]5(C)CC[C@H](OC(=O)C[n+]6ccc(N(C)C)cc6)C(C)(C)[C@@H]5CC[C@]43C)[C@@H]12.[Br-].[Br-].[Br-] | 45.5 | 36 | 46.5 | 42.8 | 27.8 | 30.3 | 14.6 | 18.5 | 228 | 232 | 226 | 225 | Active | inactive | Toxic | Active | Active | inactive | Active |  |
